According to ChEMBL document CHEMBL1821687, “Discovery, synthesis, and biological evaluation of novel SMN protein modulators” (J Med Chem, 2011):
pIC50: −log10 of the molar value.

Key:
[1] = molecular target: Survival motor neuron protein (Homo sapiens) (UniProt Q16637); assay: Activation of SMN expressed in HEK293 cells assessed as rate of induction by SMN2-promotor driven luciferase reporter gene assay relative to basal level; type: cell-based; design: concentration or dose not given beside the values
Survival motor neuron protein (Homo sapiens), sequence (Q16637 whole entry): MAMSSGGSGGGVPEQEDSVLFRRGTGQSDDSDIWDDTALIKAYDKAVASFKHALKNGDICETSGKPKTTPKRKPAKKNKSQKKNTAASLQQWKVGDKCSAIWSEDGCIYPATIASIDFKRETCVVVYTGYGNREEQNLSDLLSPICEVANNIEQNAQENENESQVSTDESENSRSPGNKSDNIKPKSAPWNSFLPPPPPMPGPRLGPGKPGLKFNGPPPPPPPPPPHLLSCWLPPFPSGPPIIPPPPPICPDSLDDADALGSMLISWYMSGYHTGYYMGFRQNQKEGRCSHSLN
Outline: (§1)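 HEK-293 cells stably carrying the SMN2 reporter construct, kept in DMEM with 10% FCS, glutamax, pyruvate, pen/strep and 200 µg/mL hygromycin, and assayed without hygromycin. 2,000 cells/well were plated and adhered overnight at 37 °C, 5% CO2. Compounds were added as a 7-point titration, 50 µM to 25 nM final, in 0.46% DMSO, for 30–36 h. OneGlo luminescence was normalized to 4.5 mM sodium butyrate (100%) and DMSO (0%).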

[2] = molecular target: Survival motor neuron protein (Homo sapiens) (UniProt Q16637); assay: Activation of SMN expressed in HEK293 cells assessed as concentration required to reach 50% of maximum luciferase signal by SMN2-promotor driven luciferase reporter gene assay; type: cell-based; outline: as §1
[3] = molecular target: T1, Luciferin 4-monooxygenase (Luciola lateralis, UniProt Q01158); assay: Inhibition of fire fly luciferase; design: species or system Aquatica lateralis; settings: read-out: IC50
T1 sequence (Q01158 whole entry): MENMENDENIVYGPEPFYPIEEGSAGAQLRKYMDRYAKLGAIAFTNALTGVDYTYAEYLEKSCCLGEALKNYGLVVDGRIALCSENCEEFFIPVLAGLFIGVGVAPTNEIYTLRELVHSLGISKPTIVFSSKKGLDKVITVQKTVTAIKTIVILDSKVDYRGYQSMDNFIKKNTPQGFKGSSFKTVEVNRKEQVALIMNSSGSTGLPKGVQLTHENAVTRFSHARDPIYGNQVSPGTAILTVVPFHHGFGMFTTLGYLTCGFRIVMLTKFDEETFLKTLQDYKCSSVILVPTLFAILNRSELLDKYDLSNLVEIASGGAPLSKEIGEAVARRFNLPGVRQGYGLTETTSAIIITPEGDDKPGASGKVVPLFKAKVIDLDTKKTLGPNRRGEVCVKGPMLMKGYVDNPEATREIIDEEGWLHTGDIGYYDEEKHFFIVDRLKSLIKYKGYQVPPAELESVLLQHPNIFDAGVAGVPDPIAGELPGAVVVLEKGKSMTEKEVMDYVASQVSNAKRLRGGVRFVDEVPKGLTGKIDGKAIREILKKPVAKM

[4] = test system: Caco-2; assay: Apparent permeability from basolateral side to apical side of human Caco2 cells at 10 uM; type: ADME, cell-based; settings: caco-2, 10 µM
[5] = test system: Liver; assay: Half-life in mouse liver microsome at 1 uM; type: ADME; settings: microsomes
[6] = test system: Caco-2; assay: Apparent permeability from apical side to basolateral side of human Caco2 cells at 10 uM; type: ADME, cell-based; settings: caco-2, 10 µM

Cc1ccc(-c2csc(N3CCC(C(N)=O)CC3)n2)cc1
Activity [1]: 439%
Activity [2]: 1.22 µM

CN(C)c1cccc(-c2ncnc(N3CCC(C(N)=O)CC3)n2)c1
Activity [1]: 200%
Activity [2]: 1.22 µM

NC(=O)C1CCN(c2nnc(-c3ccc4c(c3)OCCCO4)s2)CC1
pIC50 [3]: 5.49
Papp [4]: 51.2 ×10⁻⁶ cm/s
Activity [1]: 257%
t1/2 [5]: > 1 h
Papp [6]: 21.2 ×10⁻⁶ cm/s
Activity [2]: 0.122 µM

NC(=O)C1CCN(c2nc(-c3ccc4c(c3)OCCCO4)cs2)CC1
Activity [1]: 443%
Activity [2]: 0.49 µM

COc1ccc(-c2cnc(N3CCC(C(N)=O)CC3)s2)cc1OC
Activity [1]: 209%
Activity [2]: 9.72 µM

CN(C)c1cccc(-c2ncc(F)c(N3CCC(C(N)=O)CC3)n2)c1
Activity [1]: 141%
Activity [2]: 3.07 µM

NC(=O)C1CCN(c2nc(-c3ccccc3Cl)cs2)CC1
Activity [1]: 57%
Activity [2]: 7.72 µM

NC(=O)C1CCN(c2nc(-c3ccc(Cl)cc3)cs2)CC1
Activity [1]: 381%
Activity [2]: 2.44 µM

CC(C)COc1ccc(-c2csc(N3CCC(C(N)=O)CC3)n2)cc1
Activity [1]: 54%
Activity [2]: 3.07 µM

Cn1ccc2cc(-c3csc(N4CCC(C(N)=O)CC4)n3)ccc21
Activity [1]: 534%
Activity [2]: 7.72 µM

CN(C)c1cccc(-c2csc(N3CCC(C(N)=O)CC3)n2)c1
Activity [1]: 504%
Activity [2]: 0.97 µM
